From ChEMBL document CHEMBL1671756, “In vitro and in vivo antifungal susceptibilities of the Mucoralean fungus Cunninghamella” (2010)
Activity calls are given as the source filed them. The calls are words filed in the database; no cut-off is given here.

Legend:
[1] = system: Cunninghamella bertholletiae; experiment: Antifungal activity against Cunninghamella bertholletiae UTHSC 05-2275 infected in neutropenic OF1 mouse assessed as increase in mouse survival rate at 0.8 mg/kg, iv qd administered 1 day after infection for 7 days relative to untreated control; format: functional, organism-based; parameters: dose 0.8 mg/kg
Outline: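 Male OF1 mice (~30 g) were made neutropenic with cyclophosphamide 200 mg/kg i.p. plus 5-fluorouracil 150 mg/kg i.v. 1 day before challenge. Challenge was 1 × 10⁴ CFU sporangiospores in 0.2 ml saline via the lateral tail vein. Mice got ceftazidime 5 mg/day s.c. on days 1–7. Dosing started 24 h post-challenge for 7 days. There were 10 mice/group, observed daily for 20 days. Kaplan-Meier analysis with log-rank test.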

[2] = system: Cunninghamella bertholletiae; experiment: Antifungal activity against Cunninghamella bertholletiae UTHSC 05-2275 infected in diabetic OF1 mouse assessed as increase in mouse survival rate at 0.8 mg/kg, iv qd administered 1 day after infection for 7 days relative to untreated control; format: functional, organism-based; parameters: dose 0.8 mg/kg
Outline: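 Male OF1 mice were made diabetic with streptozocin 210 mg/kg i.p. Diabetes was confirmed by blood glucose >250 mg/dl at day 10. Challenge was 1 × 10⁵ CFU in 0.2 ml saline i.v. (tail vein), with ceftazidime 5 mg/day s.c. on days 1–7. Treatment began 1 day after challenge for 7 days. There were 10 mice/group, checked daily for 20 days. Kaplan-Meier analysis with log-rank comparison.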

[3] = system: Cunninghamella bertholletiae; experiment: Antifungal activity against Cunninghamella bertholletiae UTHSC 05-2275 infected in neutropenic OF1 mouse assessed as decreased fungal load in lung at 0.8 mg/kg, iv qd administered 1 day post infection measured after 4 to 5 days relative to untreated control; format: functional, organism-based; parameters: dose 0.8 mg/kg
Outline: (§1)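 Neutropenic male OF1 mice (cyclophosphamide 200 mg/kg i.p. + 5-fluorouracil 150 mg/kg i.v., day −1) were infected i.v. with 1 × 10⁴ CFU. Ten mice per group were treated from day 1 and killed by CO₂ on day 5, or on day 4 if moribund. Half of each brain, lung and kidney was homogenized in 1 ml saline. Ten-fold dilutions were plated on PDA for 24 h at 35°C and counted as log₁₀ CFU/g.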

[4] = system: Cunninghamella bertholletiae; experiment: Antifungal activity against Cunninghamella bertholletiae UTHSC 05-2275 infected in neutropenic OF1 mouse assessed as decreased fungal load in kidney at 0.8 mg/kg, iv qd administered 1 day post infection measured after 4 to 5 days relative to untreated control; format: functional, organism-based; parameters: dose 0.8 mg/kg; outline: as §1
[5] = system: Cunninghamella bertholletiae; experiment: Antifungal activity against Cunninghamella bertholletiae UTHSC 04-2581 infected in neutropenic OF1 mouse assessed as decreased fungal load in lung at 0.8 mg/kg, iv qd administered 1 day post infection measured after 4 to 5 days relative to untreated control; format: functional, organism-based; parameters: dose 0.8 mg/kg
Outline: (§2)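 Neutropenic male OF1 mice (cyclophosphamide 200 mg/kg i.p. plus 5-fluorouracil 150 mg/kg i.v., day −1) were given 1 × 10⁴ CFU sporangiospores i.v. in 0.2 ml saline. Treatment from 24 h: 0.8 mg/kg i.v. or oral doses once daily; 10 mice per group. Killed at day 5 (day 4 if moribund). About half of brain, lungs and kidneys homogenized in saline; 10-fold dilutions plated on PDA for 24 h at 35°C; log₁₀ CFU/g tissue.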

[6] = system: Cunninghamella bertholletiae; experiment: Antifungal activity against Cunninghamella bertholletiae FMR-9598 infected in neutropenic OF1 mouse assessed as decreased fungal load in lung at 0.8 mg/kg, iv qd administered 1 day post infection measured after 4 to 5 days relative to untreated control; format: functional, organism-based; parameters: dose 0.8 mg/kg; outline: as §2
[7] = system: Cunninghamella bertholletiae; experiment: Antifungal activity against Cunninghamella bertholletiae UTHSC 05-2275 infected in neutropenic OF1 mouse assessed as increase in mouse survival rate at 40 mg/kg, po qd administered 1 day after infection for 7 days relative to untreated control; format: functional, organism-based; parameters: dose 40 mg/kg
Outline: (§3)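 Male OF1 mice, about 30 g, made neutropenic with cyclophosphamide 200 mg/kg i.p. plus 5-fluorouracil 150 mg/kg i.v. 1 day before challenge. Infected i.v. via the lateral tail vein with 1 × 10⁴ CFU of hemacytometer-counted sporangiospores in 0.2 ml saline. Ceftazidime 5 mg/day s.c. on days 1–7. Oral treatment started 24 h after challenge; 10 mice per group; checked daily for 20 days; Kaplan-Meier mean survival time, log-rank test.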

[8] = system: Cunninghamella bertholletiae; experiment: Antifungal activity against Cunninghamella bertholletiae UTHSC 05-2275 infected in diabetic OF1 mouse assessed as increase in mouse survival rate at 20 mg/kg, po qd administered 1 day after infection for 7 days relative to untreated control; format: functional, organism-based; parameters: dose 20 mg/kg
Outline: (§4)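 Male OF1 mice made diabetic with streptozocin 210 mg/kg i.p.; blood glucose above 250 mg/dl at day 10 required. Infected i.v. via the tail vein with 1 × 10⁵ CFU sporangiospores in 0.2 ml saline. Ceftazidime 5 mg/day s.c. on days 1–7. Oral once-daily treatment from day 1 for 7 days; 10 mice per group; followed for 20 days; Kaplan-Meier mean survival time, log-rank test.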

[9] = system: Cunninghamella bertholletiae; experiment: Antifungal activity against Cunninghamella bertholletiae UTHSC 05-2275 infected in diabetic OF1 mouse assessed as increase in mouse survival rate at 80 mg/kg, po qd administered 1 day after infection for 7 days relative to untreated control; format: functional, organism-based; parameters: dose 80 mg/kg; outline: as §4
[10] = system: Cunninghamella bertholletiae; experiment: Antifungal activity against Cunninghamella bertholletiae UTHSC 06-1945 infected in neutropenic OF1 mouse assessed as decreased fungal load in brain at 60 mg/kg, po qd administered 1 day post infection measured after 4 to 5 days relative to untreated control; format: functional, organism-based; parameters: dose 60 mg/kg; outline: as §2
[11] = system: Cunninghamella bertholletiae; experiment: Antifungal activity against Cunninghamella bertholletiae FMR-9598 infected in neutropenic OF1 mouse assessed as decreased fungal load in brain at 0.8 mg/kg, iv qd administered 1 day post infection measured after 4 to 5 days relative to untreated control; format: functional, organism-based; parameters: dose 0.8 mg/kg; outline: as §2
[12] = system: Cunninghamella bertholletiae; experiment: Antifungal activity against Cunninghamella bertholletiae FMR-9598 infected in neutropenic OF1 mouse assessed as decreased fungal load in brain at 60 mg/kg, po qd administered 1 day post infection measured after 4 to 5 days relative to untreated control; format: functional, organism-based; parameters: dose 60 mg/kg; outline: as §2
[13] = system: Cunninghamella bertholletiae; experiment: Antifungal activity against Cunninghamella bertholletiae UTSCH 05-2275 infected in diabetic OF1 mouse assessed as decreased fungal load in lung at 60 mg/kg, po qd administered 1 day post infection measured after 4 to 5 days relative to untreated control; format: functional, organism-based; parameters: dose 60 mg/kg
Outline: (§5)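 Male OF1 mice (mean 30 g) made diabetic with a single i.p. dose of streptozocin 210 mg/kg; blood glucose >250 mg/dl at day 10 qualified. Ceftazidime 5 mg/day s.c. given on days 1–7. Challenge by lateral tail vein with 1 × 10⁵ CFU sporangiospores in 0.2 ml saline. Oral dosing once daily for 7 days, starting 1 day after challenge. Untreated controls. Ten mice per group.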

[14] = system: Cunninghamella bertholletiae; experiment: Antifungal activity against Cunninghamella bertholletiae UTSCH 05-2275 infected in diabetic OF1 mouse assessed as decreased fungal load in lung at 40 mg/kg, po qd administered 1 day post infection measured after 4 to 5 days relative to untreated control; format: functional, organism-based; parameters: dose 40 mg/kg; outline: as §5
[15] = system: Cunninghamella bertholletiae; experiment: Antifungal activity against Cunninghamella bertholletiae UTHSC 04-2581 infected in neutropenic OF1 mouse assessed as increase in mouse survival rate at 60 mg/kg, po qd administered 1 day after infection for 7 days relative to untreated control; format: functional, organism-based; parameters: dose 60 mg/kg; outline: as §3
[16] = system: Cunninghamella bertholletiae; experiment: Antifungal activity against Cunninghamella bertholletiae UTHSC 05-2275 infected in neutropenic OF1 mouse assessed as increase in mouse survival rate at 25 mg/kg, po bid administered 1 day after infection for 7 days relative to untreated control

## C[C@@H]1[C@H](O)[C@@H](C)/C=C/C=C/C=C/C=C/C=C/C=C/C=C/[C@H](O[C@@H]2O[C@H](C)[C@@H](O)[C@H](N)[C@@H]2O)C[C@@H]2O[C@](O)(C[C@@H](O)C[C@@H](O)[C@H](O)CC[C@@H](O)C[C@@H](O)CC(=O)O[C@H]1C)C[C@H](O)[C@H]2C(=O)O [AMPHOTERICIN B]
[1]
  Activity: Active
[2]
  Activity: Active
[3]
  Activity: Active
[4]
  Activity: Active
[5]
  Activity: Active
[6]
  Activity: Active

## CC[C@@H]([C@H](C)O)n1ncn(-c2ccc(N3CCN(c4ccc(OC[C@@H]5CO[C@@](Cn6cncn6)(c6ccc(F)cc6F)C5)cc4)CC3)cc2)c1=O [POSACONAZOLE]
[7]
  Activity: Active
[8]
  Activity: inactive
[9]
  Activity: Active
[10]
  Activity: Active
[11]
  Activity: Active
[12]
  Activity: Active
[13]
  Activity: Active
[14]
  Activity: inactive
[15]
  Activity: Active
[16]
  Activity: inactive
